The record followed here is ChEMBL document CHEMBL1148443, “Importance of phenolic address groups in opioid kappa receptor selective antagonists” (J Med Chem, 2004).

Molecules are shown by their SMILES. Where only a bound is given, the exact number is not on record here.

The species entered for test [1] is Cavia porcellus. Description: Functional antagonism was obtained by the ability of compound to inhibit stimulation of [35S]GTP gamma S binding produced by selective agonists U69,593 in guinea pig caudate membranes. (In general: GTPγS is a poorly hydrolysed GTP analogue; its binding reports G protein activation.)
For test [2], the species on record is Cavia porcellus. Description: Functional antagonism was obtained by the ability of compound to inhibit stimulation of [35S]GTP gamma S binding produced by selective agonists DAMGO in guinea pig caudate membranes.
For test [3], the species on record is Cavia porcellus. Description: Functional antagonism was obtained by the ability of compound to inhibit stimulation of [35S]GTP gamma S binding produced by selective agonists SNC-80 in guinea pig caudate membranes.
The target of test [4] is Opioid receptors; delta & kappa (Homo sapiens) (UniProt P41145+P41143). The test can be described thus: Selectivity of compound for delta opioid receptor to that of kappa opioid receptor. It is filed as protein assay.
Opioid receptors; delta & kappa (Homo sapiens), sequence (P41143 whole entry, looked up): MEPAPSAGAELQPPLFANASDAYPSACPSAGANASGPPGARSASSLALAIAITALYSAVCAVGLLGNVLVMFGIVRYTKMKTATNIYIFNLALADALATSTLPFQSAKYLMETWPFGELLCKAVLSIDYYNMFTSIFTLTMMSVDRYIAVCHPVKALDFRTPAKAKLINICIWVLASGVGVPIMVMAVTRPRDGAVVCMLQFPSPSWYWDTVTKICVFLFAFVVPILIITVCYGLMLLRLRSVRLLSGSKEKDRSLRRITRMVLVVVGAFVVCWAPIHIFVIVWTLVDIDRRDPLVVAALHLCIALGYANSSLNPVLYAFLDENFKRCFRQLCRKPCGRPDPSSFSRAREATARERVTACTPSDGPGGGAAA
Opioid receptors; delta & kappa (Homo sapiens), sequence (P41145 whole entry, looked up): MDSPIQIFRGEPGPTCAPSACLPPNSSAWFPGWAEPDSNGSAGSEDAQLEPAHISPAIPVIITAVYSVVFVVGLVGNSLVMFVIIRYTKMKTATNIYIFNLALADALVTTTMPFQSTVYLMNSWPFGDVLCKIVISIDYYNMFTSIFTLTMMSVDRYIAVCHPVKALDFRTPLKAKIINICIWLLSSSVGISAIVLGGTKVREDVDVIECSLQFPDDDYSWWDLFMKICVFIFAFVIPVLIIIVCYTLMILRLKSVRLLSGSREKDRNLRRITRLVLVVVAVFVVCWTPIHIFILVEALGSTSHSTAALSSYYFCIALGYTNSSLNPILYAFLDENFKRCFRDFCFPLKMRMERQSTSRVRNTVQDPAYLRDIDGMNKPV
Test [5] has as its target Opioid receptors; mu & kappa (Homo sapiens) (UniProt P41145+P35372). The test can be described thus: Selectivity of compound for mu opioid receptor to that of kappa opioid receptor. It is filed as protein assay.
Test [6] concerns the target Delta-type opioid receptor (Rattus norvegicus, UniProt P33533). Description: Binding affinity of compound for opioid receptor delta 1 was determined using [3H]DADLE as radioligand from rat brain tissue. Summed up:
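Competitive binding assays. Mu and delta receptors came from rat brain membranes. Kappa receptors came from guinea pig caudate membranes. Test compounds displaced the receptor-selective radioligand.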

Test [7] deals with Kappa-type opioid receptor (Cavia porcellus, UniProt P41144). The test can be described thus: Binding affinity of compound for Opioid receptor kappa 1 was determined using [3H]U-69593 as radioligand from guinea pig caudate. The method in brief: (§1)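 Competitive binding assays. Mu and delta receptors came from rat brain membranes. Kappa receptors came from guinea pig caudate membranes.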
Kappa-type opioid receptor, sequence (P41144 whole entry): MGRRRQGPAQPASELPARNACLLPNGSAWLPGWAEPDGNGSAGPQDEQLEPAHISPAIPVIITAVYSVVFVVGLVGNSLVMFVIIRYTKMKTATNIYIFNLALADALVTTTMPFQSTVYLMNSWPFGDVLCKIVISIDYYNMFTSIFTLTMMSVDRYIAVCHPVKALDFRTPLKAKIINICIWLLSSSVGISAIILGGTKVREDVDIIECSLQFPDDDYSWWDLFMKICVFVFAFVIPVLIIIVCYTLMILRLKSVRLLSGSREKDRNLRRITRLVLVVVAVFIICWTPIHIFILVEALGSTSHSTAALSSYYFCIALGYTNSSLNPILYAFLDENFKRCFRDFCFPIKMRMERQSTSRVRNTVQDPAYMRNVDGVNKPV

The next test deals with Mu-type opioid receptor (Rattus norvegicus, UniProt P33535). Description: Binding affinity of compound for Opioid receptor mu 1 was determined using [3H]DAMGO as radioligand from rat brain tissue. Summed up: as §1
Mu-type opioid receptor, sequence (P33535 whole entry): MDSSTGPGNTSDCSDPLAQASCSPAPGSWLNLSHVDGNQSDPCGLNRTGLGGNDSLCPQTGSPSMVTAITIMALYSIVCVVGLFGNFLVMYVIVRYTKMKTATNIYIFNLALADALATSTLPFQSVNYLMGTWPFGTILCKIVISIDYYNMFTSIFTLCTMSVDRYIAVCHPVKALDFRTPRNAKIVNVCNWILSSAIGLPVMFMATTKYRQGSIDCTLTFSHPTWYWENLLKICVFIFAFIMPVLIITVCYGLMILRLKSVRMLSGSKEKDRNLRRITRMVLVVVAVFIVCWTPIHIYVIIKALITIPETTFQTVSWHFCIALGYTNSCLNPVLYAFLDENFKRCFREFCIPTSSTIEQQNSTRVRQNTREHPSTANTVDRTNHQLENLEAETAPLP

Opioid receptors; mu & kappa (Homo sapiens), sequence (P35372 whole entry, looked up): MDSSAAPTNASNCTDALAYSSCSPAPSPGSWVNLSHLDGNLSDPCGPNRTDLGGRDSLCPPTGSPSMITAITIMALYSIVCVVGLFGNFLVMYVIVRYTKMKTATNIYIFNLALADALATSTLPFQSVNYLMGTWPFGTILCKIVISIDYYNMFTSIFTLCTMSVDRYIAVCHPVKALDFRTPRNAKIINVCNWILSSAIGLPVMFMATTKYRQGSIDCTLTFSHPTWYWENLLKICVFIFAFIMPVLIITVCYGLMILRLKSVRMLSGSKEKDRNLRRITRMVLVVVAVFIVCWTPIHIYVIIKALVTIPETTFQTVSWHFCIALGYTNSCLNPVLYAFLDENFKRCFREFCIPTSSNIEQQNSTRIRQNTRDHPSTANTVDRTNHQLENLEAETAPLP
Opioid receptors; mu & kappa (Homo sapiens), sequence (P41145 whole entry, looked up): as the sequence (P41145 whole entry, looked up) above
Delta-type opioid receptor, sequence (P33533 whole entry): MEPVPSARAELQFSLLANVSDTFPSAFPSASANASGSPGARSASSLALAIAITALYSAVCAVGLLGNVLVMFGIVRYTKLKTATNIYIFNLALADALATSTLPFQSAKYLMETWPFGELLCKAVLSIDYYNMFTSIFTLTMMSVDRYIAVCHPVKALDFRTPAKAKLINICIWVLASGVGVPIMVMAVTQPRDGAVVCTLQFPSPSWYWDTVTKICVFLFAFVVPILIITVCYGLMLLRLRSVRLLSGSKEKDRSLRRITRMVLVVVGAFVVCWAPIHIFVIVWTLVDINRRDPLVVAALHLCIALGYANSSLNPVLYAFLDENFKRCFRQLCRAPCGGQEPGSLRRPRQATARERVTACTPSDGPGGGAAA

For orientation: Ki means a dissociation constant, usually derived from enzyme kinetics or from competition with a known ligand. Turning to `Oc1ccc2c3c1O[C@H]1c4[nH]c5c(c4C[C@@]4(O)[C@@H](C2)N(CC2CC2)CC[C@]314)C[C@@]1(O)[C@H]2Cc3ccc(O)c4c3[C@@]1(CCN2CC1CC1)[C@H]5O4` (relative stereo) [NORBINALTORPHIMINE], the Ki was 0.038 nM in the test filed under Cavia porcellus [1] and 16.7 nM in the test filed under Cavia porcellus [2].
Regarding `CC(C)[C@@H](CN1CC[C@@](C)(c2cccc(O)c2)[C@@H](C)C1)NC(=O)[C@H]1Cc2ccc(O)cc2CN1` [JDTIC], the Ki was greater than 300 nM in the test filed under Cavia porcellus [3], 0.02 nM in the test filed under Cavia porcellus [1] and 2.16 nM in the test listed under Cavia porcellus [2]. The Selectivity in test [4] was 940; in test [5], 12.
On to `CC(C)[C@@H](CN1CC[C@@](C)(c2cccc(O)c2)[C@@H](C)C1)NC(=O)CCc1ccccc1`, for which the Ki in test [6] is greater than 5050 nM; in test [7] it was 446 nM; at Mu-type opioid receptor, 946 nM. For the same compound, the Selectivity in test [4] worked out at 11; in test [5], 2.
In the case of `CC(C)[C@@H](CN1CC[C@@](C)(c2cccc(O)c2)[C@@H](C)C1)NC(=O)[C@H]1Cc2ccccc2CN1`, the Ki stood at 213 nM in the test listed under Cavia porcellus [3], 11.5 nM in the test listed under Cavia porcellus [1] and 68.6 nM in the test filed under Cavia porcellus [2]. Further, the results for the Selectivity in test [4] and in test [5] were greater than 2330 and 369, respectively.
As to `CC(C)[C@@H](CN1CC[C@@](C)(c2cccc(O)c2)[C@@H](C)C1)NC(=O)CCc1ccc(O)cc1`, the Ki stood at 450 nM in the test listed under Cavia porcellus [3], 4.7 nM in the test filed under Cavia porcellus [1] and 7.25 nM in the test filed under Cavia porcellus [2]. Moreover, the values for the Selectivity in test [4] and in test [5] were greater than 885 and 45, respectively.
On to `Oc1ccc2c3c1O[C@H]1c4[nH]c5c(c4C[C@@]4(O)[C@@H](C2)N(CC2CC2)CC[C@]314)C[C@@]1(O)[C@H]2Cc3ccc(O)c4c3[C@@]1(CCN2CC1CC1)[C@H]5O4` [NORBINALTORPHIMINE], for which the Ki came out at 111 nM in test [6] and 1.33 nM in test [7].
